Laboratory results from ChEMBL document CHEMBL4196140, “Spiro-Phthalides and Isocoumarins Isolated from the Marine-Sponge-Derived Fungus Setosphaeria sp. SCSIO41009” (J Nat Prod, 2018).
≈ marks a conversion by molar mass, not a printed value. Calls of active or inactive are those of the source. The rule behind the calls is not given here.

Columns and labels:
[1] = system: Colletotrichum acutatum; assay: Antimicrobial activity against Colletotrichum acutatum by broth microdilution method; assay type: functional
[2] = system: Influenza A virus; assay: Antiviral activity against Influenza A virus H1N1 A/FM-1/1/47 infected in MDCK cells assessed as inhibition of virus-induced cytopathic effect after 48 hrs by MTT assay; assay type: functional, organism-based
[3] = system: Staphylococcus aureus; assay: Antimicrobial activity against Staphylococcus aureus by broth microdilution method; assay type: functional, organism-based
[4] = biological target: T1, Phosphotyrosine protein phosphatase (Mycobacterium tuberculosis) (UniProt A0A045ISB3); assay: Inhibition of Mycobacterium PTPB at 50 uM using p-nitrophenyl phosphate as substrate incubated for 10 mins followed by substrate addition and measured for 5 mins by spectrophotometric method
T1 sequence (whole entry): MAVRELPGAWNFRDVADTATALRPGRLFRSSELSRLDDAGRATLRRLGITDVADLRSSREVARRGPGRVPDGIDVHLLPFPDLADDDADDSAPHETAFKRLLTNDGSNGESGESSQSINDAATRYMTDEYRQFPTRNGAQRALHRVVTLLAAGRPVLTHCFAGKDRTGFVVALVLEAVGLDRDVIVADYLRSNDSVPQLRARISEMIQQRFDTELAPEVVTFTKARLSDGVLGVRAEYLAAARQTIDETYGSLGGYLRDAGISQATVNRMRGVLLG

[5] = system: Colletotrichum asianum; assay: Antimicrobial activity against Colletotrichum asianum by broth microdilution method; assay type: functional
[6] = Antioxidant activity assessed as DPPH radical scavenging activity incubated for 30 mins in dark condition; assay type: functional
Summary of the method: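 Test samples in DMSO were mixed 1:9 with freshly made 0.2 mM DPPH in EtOH (DPPH stock level), giving final compound levels of 50, 25, 12.5, 6.25 and 3.125 μg/mL, in triplicate, with ascorbic acid as positive control. After 30 min in the dark, the fall in absorbance at 517 nm was read. Blank: EtOH instead of DPPH. Control: DMSO instead of sample. % scavenging = [1 − (sample − blank)/control] × 100. IC50 is the concentration scavenging 50% of radicals.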

With CCCCOCc1c(O)cc(C)c2c1Oc1c(C)cc(O)c(C)c1OC2=O the MIC [1] was 630 mg/L (≈ 1690 µM), the inhibition [2] was “inactive” and the Activity [3] was “inactive”. For the same compound, the inhibition [4] was “inactive” and the MIC [5] was 630 mg/L (≈ 1690 µM).

With COCc1c(O)cc(C)c2c1Oc1c(C)cc(O)c(C)c1OC2=O the MIC [1] was 310 mg/L (≈ 938 µM), the inhibition [2] was “inactive” and the Activity [3] was “inactive”. For the same compound, the inhibition [4] was “inactive” and the MIC [5] was 160 mg/L (≈ 484 µM).

For COC(=O)CCCc1c(OC)cc(=O)oc1C, the inhibition [2] was “inactive”, the Activity [3] was “inactive” and the inhibition [4] was “inactive”.

With CCC[C@H]1C[C@H]2OC(=O)c3c(cc(OC)c(OC)c3O)[C@@H]2O1 the inhibition [2] was “inactive”, the Activity [3] was “inactive” and the inhibition [4] was “inactive”.

With COc1cc2c(c(O)c1OC)C(=O)O[C@@H]1C[C@H](CCC(=O)O)O[C@H]21 the inhibition [2] was “inactive”, the Activity [3] was “inactive” and the inhibition [4] was “inactive”.

In the case of CCCC(=O)CC[C@H]1OC(=O)c2c1cc(O)c(OC)c2O, the inhibition [2] is reported as “inactive”, the Activity [3] is reported as “inactive” and the inhibition [4] is reported as “inactive”.

In the case of CCC[C@H]1C[C@H](O)[C@]2(OC(=O)c3c2cc(OC)c(OC)c3O)O1, the inhibition [2] is reported as “inactive”, the Activity [3] is reported as “inactive” and the inhibition [4] is reported as “inactive”.

Work on O=C1O[C@H]([C@@H](O)CO)C(O)=C1O [ASCORBIC ACID] yielded an IC50 [6] of 39 µM.

For COc1cc2c(c(O)c1OC)C(=O)O[C@@H]1C[C@H](C[C@@H](C)O)O[C@H]21, the inhibition [2] was “inactive”, the Activity [3] was “inactive” and the inhibition [4] was “inactive”.

In the case of CCCC(=O)CC[C@@H]1OC(=O)c2c1cc(OC)c(OC)c2O, the inhibition [2] is reported as “inactive”, the Activity [3] is reported as “inactive” and the inhibition [4] is reported as “inactive”.

With COc1cc2c(c(O)c1OC)C(=O)O[C@@H]1C[C@H](CCCO)O[C@H]21 the inhibition [2] was “inactive”, the Activity [3] was “inactive” and the inhibition [4] was “inactive”.

With CCC(O)Cc1c(OC)cc(=O)oc1C (centres undefined) the inhibition [2] was “inactive”, the Activity [3] was “inactive” and the inhibition [4] was “inactive”.

C[C@@H]1C[C@@H]([C@H](O)CC2CC(=O)NC(=O)C2)C(=O)[C@@H](C)C1 [CYCLOHEXIMIDE] gave an MIC [1] of 40 mg/L (≈ 142 µM) and an MIC [5] of 80 mg/L (≈ 284 µM).

In the case of COc1cc(=O)oc(C)c1CCC(C)O (centres undefined), the inhibition [2] is reported as “inactive”, the Activity [3] is reported as “inactive” and the inhibition [4] is reported as “inactive”.

For CCC[C@@H]1C[C@H]2OC(=O)c3c(cc(O)c(OC)c3O)[C@@H]2O1, the inhibition [2] was “inactive”, the Activity [3] was “inactive” and the inhibition [4] was “inactive”.

In the case of CC[C@H](O)[C@H]1C[C@H]2OC(=O)c3c(cc(OC)c(OC)c3O)[C@H]2O1, the inhibition [2] is reported as “inactive”, the Activity [3] is reported as “inactive” and the inhibition [4] is reported as “inactive”.

In the case of COc1cc(=O)oc(C)c1CCCC(=O)O, the inhibition [2] is reported as “inactive”, the Activity [3] is reported as “inactive” and the inhibition [4] is reported as “inactive”.

With CCCCc1c(OC)cc(=O)oc1CO the inhibition [2] was “inactive”, the Activity [3] was “inactive” and the inhibition [4] was “inactive”.

In the case of CCC[C@@H]1C[C@H]2OC(=O)c3c(cc(OC)c(OC)c3O)[C@@H]2O1, the inhibition [2] is reported as “inactive”, the Activity [3] is reported as “inactive” and the inhibition [4] is reported as “inactive”.

With CCC[C@H]1C[C@H](O)[C@@]2(OC(=O)c3c2cc(OC)c(OC)c3O)O1 the inhibition [2] was “inactive”, the Activity [3] was “inactive” and the inhibition [4] was “inactive”.

With CCC[C@H]1C[C@H]2OC(=O)c3c(cc(OC)c(O)c3O)[C@H]2O1 the inhibition [2] was “inactive”, the Activity [3] was “inactive” and the inhibition [4] was “inactive”. For the same compound, the IC50 [6] was 38 µM.

In the case of CCCCC1=C(OC)C(=O)OC1(C)O (racemic), the inhibition [2] is reported as “inactive”, the Activity [3] is reported as “inactive” and the inhibition [4] is reported as “inactive”.

For CC[C@@H](O)[C@H]1C[C@H]2OC(=O)c3c(cc(OC)c(OC)c3O)[C@H]2O1, the inhibition [2] was “inactive”, the Activity [3] was “inactive” and the inhibition [4] was “inactive”.

For CCCCc1c(OC)cc(=O)oc1C, the inhibition [2] was “inactive”, the Activity [3] was “inactive” and the inhibition [4] was “inactive”.
